Experimental data: paper PMC3990230 (Journal of medicinal chemistry, 2010)

What was measured:
A549 cells = experiment: Clonogenic assay; format: cell-based, Human; details: 9 day incubation
How it was run: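 A549 cells seeded at 200 cells/well and incubated overnight, then exposed to test compound or DMSO vehicle. Medium and compound replaced every 3 days, for 9 days in total. Cells fixed in 10% TCA for 30 min at 4°C, water-washed, SRB-stained and rinsed with 1% acetic acid. Plates scanned, colonies counted and normalized to DMSO control.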

IKK = format: cell-based, Human; details: A549 cells, TNFα induced, Western blot
How it was run: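 A549 cells were pretreated with test compound at varying concentrations (4 hr), then stimulated with TNFα. Phosphorylation read-out: lysates taken at 7 min, probed anti-pS32-IκB, stripped and re-probed for total IκB. Stability read-out: TNFα 10 ng/ml for 20 min, total IκB only. NP-40 lysis (pH 7.4, phosphatase/protease inhibitors), 12.5% SDS-PAGE, nitrocellulose, 5% milk/TBS-T block, primary antibody ≥2 hr.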

recombinant IKKβ = biological target: T1, recombinant IKKβ (Homo sapiens, UniProt O14920); experiment: In vitro IKK assay: 32P incorporation into GST-IκB; format: biochemical; details: 30 min at 30°C
T1 sequence (O14920 1-756): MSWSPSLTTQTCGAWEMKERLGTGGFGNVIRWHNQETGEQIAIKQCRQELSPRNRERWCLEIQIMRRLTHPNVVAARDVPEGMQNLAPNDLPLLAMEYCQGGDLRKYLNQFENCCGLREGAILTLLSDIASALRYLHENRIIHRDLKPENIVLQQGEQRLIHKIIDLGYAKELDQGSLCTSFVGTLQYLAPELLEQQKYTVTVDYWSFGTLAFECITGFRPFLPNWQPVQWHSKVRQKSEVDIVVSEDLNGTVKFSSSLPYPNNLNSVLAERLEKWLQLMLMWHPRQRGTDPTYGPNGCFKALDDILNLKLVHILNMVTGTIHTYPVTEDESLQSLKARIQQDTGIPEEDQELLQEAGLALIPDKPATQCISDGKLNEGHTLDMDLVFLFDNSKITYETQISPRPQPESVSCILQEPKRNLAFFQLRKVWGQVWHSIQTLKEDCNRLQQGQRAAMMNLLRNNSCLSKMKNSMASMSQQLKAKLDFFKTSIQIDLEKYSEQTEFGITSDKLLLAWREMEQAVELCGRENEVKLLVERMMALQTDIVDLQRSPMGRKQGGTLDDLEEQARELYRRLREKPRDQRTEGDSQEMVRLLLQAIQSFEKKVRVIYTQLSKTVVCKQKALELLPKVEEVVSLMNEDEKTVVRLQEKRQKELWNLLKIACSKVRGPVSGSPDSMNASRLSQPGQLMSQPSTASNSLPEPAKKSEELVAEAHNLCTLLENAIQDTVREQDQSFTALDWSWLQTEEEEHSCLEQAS
How it was run: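 Activated recombinant IKKβ (40 ng) in MOPS buffer (pH 7.0) preincubated with test compound for 30 min at room temperature. Mg-ATP mix (100 μM ATP), purified GST-IκBα (5 μg) and [γ-32P]ATP (0.5 μCi) added, then 30 min at 30°C. Reaction stopped by boiling in SDS sample buffer. Samples run on 12.5% SDS-PAGE with Coomassie staining. Read by autoradiography and scintillation counting of excised bands. Controls lacked enzyme or compound.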

NF-κB = NF-κB translocation assay; format: cell-based, Human; details: A549 cells, TNFα induced

effect on IKKβ catalyzed incorporation of 32P into GST-IκB (in words) (recombinant IKKβ) | Molecule | concentration with detectable inhibition of colony forming activity (A549 cells) [µM] | block of IκB phosphorylation and degradation (in words) (IKK) | fold greater potency than curcumin in blocking nuclear localization of NF-κB (NF-κB)
dose-dependent inhibition of IKKβ | COc1cc(/C=C/C(=O)C(=Cc2cccc(OC)c2OC)C(=O)/C=C/c2ccc(O)c(OC)c2)ccc1O [Compound 35, (1E,6E)-4-(2,3-dimethoxybenzylidene)-1,7-bis(4-hydroxy-3-methoxyphenyl)hepta-1,6-diene-3,5-dione] | – | potently block the IκB phosphorylation and degradation in a lower concentration | –
dose-dependent inhibition of IKKβ | COc1cc(C=C(C(=O)/C=C/c2ccc(OC)c(OC)c2)C(=O)/C=C/c2ccc(OC)c(OC)c2)ccc1O [Compound 17, (1E,6E)-1,7-bis(3,4-dimethoxyphenyl)-4-(4-hydroxy-3-methoxybenzylidene)hepta-1,6-diene-3,5-dione] | – | potently block the IκB phosphorylation and degradation in a lower concentration | more than 10 fold
dose-dependent inhibition of IKKβ | COc1ccc(/C=C/C(=O)C(=Cc2ccc(F)cc2)C(=O)/C=C/c2ccc(OC)c(OC)c2)cc1OC [Compound 21, (1E,6E)-1,7-bis(3,4-dimethoxyphenyl)-4-(4-fluorobenzylidene)hepta-1,6-diene-3,5-dione] | – | potently block the IκB phosphorylation and degradation in a lower concentration | more than 10 fold

Molecule | effect on IKKβ catalyzed incorporation of 32P into GST-IκB (in words) (recombinant IKKβ) | concentration with detectable inhibition of colony forming activity (A549 cells) [µM] | block of IκB phosphorylation and degradation (in words) (IKK) | fold greater potency than curcumin in blocking nuclear localization of NF-κB (NF-κB)
5-hydroxy-1, 7-bis(4-hydroxy-3-methoxyphenyl)hepta-1, 4, 6-trien-3-one [Curcumin, reference compound] | no obvious effect | 4 | block IκB phosphorylation and degradation when high concentrations were used | –
